Source: ChEMBL document CHEMBL1124223, “1-Substituted 7-[3-[(ethylamino)methyl]-1-pyrrolidinyl]-6,8- difluoro-1,4-dihydro-4-oxo-3-quinolinecarboxylic acids. New quantitative structure-activity relationships at N1 for the quinolone antibacterials” (1988)
Converted amounts (≈) assume the structure as drawn.

Legend:
[1] = system: Staphylococcus aureus; test: Minimum inhibitory concentration against Staphylococcus aureus (H-228).; assay type: functional
Method in brief: (§1)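 MICs were determined by standard microtitration against a panel of 11 bacterial strains. Aqueous stock solutions were prepared with 0.1 N sodium or potassium hydroxide.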

[2] = system: Streptococcus pneumoniae; test: Minimum inhibitory concentration against Streptococcus pneumoniae (SV-1).; assay type: functional; method in brief: as §1
[3] = system: Staphylococcus aureus; test: Minimum inhibitory concentration against Staphylococcus aureus (UC76).; assay type: functional; method in brief: as §1
[4] = biological target: DNA gyrase (Escherichia coli) (UniProt P0AES6+P0AES4); test: Concentration required for 50% inhibition of gyrase.; assay type: protein-complex assay
Method in brief: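 DNA gyrase inhibition: the drug concentration (µg/mL) giving 50% inhibition (I50) was recorded, along with the lowest concentration inducing gyrase-mediated DNA cleavage. Data come from duplicate experiments with ±50% reproducibility.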

[5] = system: Enterobacter; test: Minimum inhibitory concentration against gram-negative enterobacteriaceae.; assay type: functional
Method in brief: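 This value is the geometric mean of microtitration MICs for the Gram-negative Enterobacteriaceae strains in the 11-organism panel. Aqueous stocks were prepared in 0.1 N sodium or potassium hydroxide.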

[6] = system: Escherichia coli; test: Minimum inhibitory concentration against Escherichia coli (vogel); assay type: functional; method in brief: as §1
[7] = system: Klebsiella pneumoniae; test: Minimum inhibitory concentration against Klebsiella pneumoniae (MGH-2); assay type: functional; method in brief: as §1
[8] = system: Escherichia coli; test: Minimum inhibitory concentration against Escherichia coli (H560); assay type: functional; method in brief: as §1
[9] = system: Streptococcus pyogenes; test: Minimum inhibitory concentration against Streptococcus pyogenes (C203).; assay type: functional; method in brief: as §1
[10] = system: Providencia rettgeri; test: Minimum inhibitory concentration against Providencia rettgeri. (M1771); assay type: functional; method in brief: as §1
[11] = system: Enterococcus faecalis; test: Minimum inhibitory concentration against Streptococcus faecalis (MGH-2).; assay type: functional; method in brief: as §1
[12] = system: Pseudomonas aeruginosa; test: Minimum inhibitory concentration against Pseudomonas aeruginosa. (UI-18); assay type: functional; method in brief: as §1
[13] = system: Enterobacter cloacae; test: Minimum inhibitory concentration against Enterobacter cloacae. (MA2446).; assay type: functional
[14] = system: Mus musculus; test: In vivo activity against Streptococcus pyogenes (sc); assay type: functional; conditions: read-out: PD50
Method in brief: (§2)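 Median protective dose (PD50, mg/kg) measured in acute, lethal, systemic infections in female Charles River CD-1 mice. A single dose of compound was given at the time of bacterial challenge. Aqueous stock solutions were made with 0.1 N sodium or potassium hydroxide.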

[15] = system: Mus musculus; test: In vivo activity against Pseudomonas aeruginosa (po); assay type: functional; conditions: read-out: PD50; method in brief: as §2
[16] = system: Mus musculus; test: In vivo activity against Streptococcus pneumoniae (po); assay type: functional; conditions: read-out: PD50; method in brief: as §2
[17] = system: Mus musculus; test: In vivo activity against Streptococcus pyogenes (po); assay type: functional; conditions: read-out: PD50; method in brief: as §2
[18] = system: Mus musculus; test: In vivo activity against Streptococcus pneumoniae (sc); assay type: functional; conditions: read-out: PD50; method in brief: as §2
[19] = system: Mus musculus; test: In vivo activity against Escherichia coli (po); assay type: functional; conditions: read-out: PD50; method in brief: as §2
[20] = system: Mus musculus; test: In vivo activity against Pseudomonas aeruginosa (sc); assay type: functional; conditions: read-out: PD50; method in brief: as §2
[21] = system: Mus musculus; test: In vivo activity against Escherichia coli (sc); assay type: functional; conditions: read-out: PD50; method in brief: as §2

Row | Structure (SMILES) | MIC [1] [mg/L] | MIC [2] [mg/L] | MIC [3] [mg/L] | IC50 [4] [mg/L] | MIC [5] [mg/L] | MIC [6] [mg/L] | MIC [7] [mg/L] | MIC [8] [mg/L] | MIC [9] [mg/L] | MIC [10] [mg/L] | MIC [11] [mg/L] | MIC [12] [mg/L] | MIC [13] [mg/L] | other results
1 | CCNCC1CCN(c2c(F)cc3c(=O)c(C(=O)O)cn(-c4nccs4)c3c2F)C1 (centres undefined) | 25 (≈ 57.5 µM) | 12.5 (≈ 28.8 µM) | 1.6 (≈ 3.68 µM) | 30 (≈ 69 µM) | 3.14 (≈ 7.23 µM) | 1.6 (≈ 3.68 µM) | 3.1 (≈ 7.14 µM) | 3.1 (≈ 7.14 µM) | 6.3 (≈ 14.5 µM) | 12.5 (≈ 28.8 µM) | 6.3 (≈ 14.5 µM) | 25 (≈ 57.5 µM) | 1.6 (≈ 3.68 µM) | 
2 | CN1CCN(c2cc3c(cc2F)c(=O)c(C(=O)O)cn3-c2ccc(F)cc2)CC1 [DIFLOXACIN] | 1.6 (≈ 4.01 µM) | 1.6 (≈ 4.01 µM) | 0.4 (≈ 1 µM) |  | 0.4 (≈ 1 µM) | 0.4 (≈ 1 µM) | 0.4 (≈ 1 µM) | 0.05 (≈ 0.125 µM) | 1.6 (≈ 4.01 µM) | 1.6 (≈ 4.01 µM) | 3.1 (≈ 7.76 µM) | 0.8 (≈ 2 µM) | 0.8 (≈ 2 µM) | ED50 [14]: 7 mg/kg; ED50 [15]: 14 mg/kg; ED50 [16]: 16 mg/kg; ED50 [17]: 7 mg/kg; ED50 [18]: 13 mg/kg; ED50 [19]: 2 mg/kg; ED50 [20]: 14 mg/kg; ED50 [21]: 2 mg/kg
3 | O=C(O)c1cn(C2CC2)c2cc(N3CCNCC3)c(F)cc2c1=O [CIPROFLOXACIN] | 3.1 (≈ 9.36 µM) | 1.6 (≈ 4.83 µM) | 0.2 (≈ 0.604 µM) |  | 0.06 (≈ 0.181 µM) |  | 0.1 (≈ 0.302 µM) | 0.025 (≈ 0.0754 µM) | 0.8 (≈ 2.41 µM) | 0.1 (≈ 0.302 µM) | 0.8 (≈ 2.41 µM) | 0.4 (≈ 1.21 µM) |  | ED50 [14]: 20 mg/kg; ED50 [15]: 25 mg/kg; ED50 [16]: > 100 mg/kg; ED50 [17]: > 100 mg/kg; ED50 [18]: 29 mg/kg; ED50 [19]: 1 mg/kg; ED50 [20]: 5 mg/kg; ED50 [21]: 0.3 mg/kg
4 | CCNCC1CCN(c2c(F)cc3c(=O)c(C(=O)O)cn(C4CCCCC4)c3c2F)C1 (centres undefined) | 6.3 (≈ 14.5 µM) | 3.1 (≈ 7.15 µM) | 3.1 (≈ 7.15 µM) | 30 (≈ 69.2 µM) | 16.5 (≈ 38.1 µM) | 6.3 (≈ 14.5 µM) | 12.5 (≈ 28.8 µM) | 3.1 (≈ 7.15 µM) | 6.3 (≈ 14.5 µM) | > 100 | 6.3 (≈ 14.5 µM) | > 100 | 25 (≈ 57.7 µM) | 
5 | CCNCC1CCN(c2c(F)cc3c(=O)c(C(=O)O)cn(OC)c3c2F)C1 (centres undefined) | 0.8 (≈ 2.1 µM) | 0.8 (≈ 2.1 µM) | 0.2 (≈ 0.524 µM) | 27 (≈ 70.8 µM) | 0.46 (≈ 1.21 µM) | 0.4 (≈ 1.05 µM) | 0.2 (≈ 0.524 µM) | 0.4 (≈ 1.05 µM) | 0.8 (≈ 2.1 µM) | 1.6 (≈ 4.2 µM) | 0.8 (≈ 2.1 µM) | 6.3 (≈ 16.5 µM) | 0.4 (≈ 1.05 µM) | 
6 | CCNCC1CCN(c2c(F)cc3c(=O)c(C(=O)O)cn(CC4CC4)c3c2F)C1 (centres undefined) | 0.2 (≈ 0.493 µM) | 0.8 (≈ 1.97 µM) | 0.1 (≈ 0.247 µM) | 30 (≈ 74 µM) | 2.09 (≈ 5.15 µM) | 0.8 (≈ 1.97 µM) | 1.6 (≈ 3.95 µM) | 0.8 (≈ 1.97 µM) | 0.4 (≈ 0.987 µM) | 12.5 (≈ 30.8 µM) | 0.8 (≈ 1.97 µM) | 25 (≈ 61.7 µM) | 3.1 (≈ 7.65 µM) | 
7 | CN1CCN(c2c(F)cc3c(=O)c(C(=O)O)cn(CCF)c3c2F)CC1 [FLEROXACIN] | 0.8 (≈ 2.17 µM) | 6.3 (≈ 17.1 µM) | 0.2 (≈ 0.542 µM) |  | 0.2 (≈ 0.542 µM) | 0.2 (≈ 0.542 µM) | 0.2 (≈ 0.542 µM) | 0.1 (≈ 0.271 µM) | 6.3 (≈ 17.1 µM) | 0.4 (≈ 1.08 µM) | 3.1 (≈ 8.39 µM) | 1.6 (≈ 4.33 µM) | 0.2 (≈ 0.542 µM) | 
8 | CCNCC1CCN(c2c(F)cc3c(=O)c(C(=O)O)cn(-c4ccccc4)c3c2F)C1 (centres undefined) | 0.8 (≈ 1.87 µM) | 1.6 (≈ 3.74 µM) | 0.2 (≈ 0.468 µM) | 29 (≈ 67.8 µM) | 1.83 (≈ 4.28 µM) | 1.6 (≈ 3.74 µM) | 1.6 (≈ 3.74 µM) | 0.8 (≈ 1.87 µM) | 1.6 (≈ 3.74 µM) | 6.3 (≈ 14.7 µM) | 0.8 (≈ 1.87 µM) | 6.3 (≈ 14.7 µM) | 1.6 (≈ 3.74 µM) | 
9 | C=Cn1cc(C(=O)O)c(=O)c2cc(F)c(N3CCC(CNCC)C3)c(F)c21 (centres undefined) | 0.4 (≈ 1.06 µM) | 0.2 (≈ 0.53 µM) | 0.1 (≈ 0.265 µM) | 2.9 (≈ 7.68 µM) | 0.3 (≈ 0.795 µM) | 0.2 (≈ 0.53 µM) | 0.4 (≈ 1.06 µM) | 0.1 (≈ 0.265 µM) | 0.1 (≈ 0.265 µM) | 1.6 (≈ 4.24 µM) | 0.4 (≈ 1.06 µM) | 1.6 (≈ 4.24 µM) | 0.2 (≈ 0.53 µM) | 
10 | CCNCC1CCN(c2c(F)cc3c(=O)c(C(=O)O)cn(-c4ccc(F)cc4)c3c2F)C1 (centres undefined) | 0.1 (≈ 0.224 µM) | 0.4 (≈ 0.898 µM) | 0.2 (≈ 0.449 µM) | 14 (≈ 31.4 µM) | 0.7 (≈ 1.57 µM) | 0.8 (≈ 1.8 µM) | 1.6 (≈ 3.59 µM) | 0.1 (≈ 0.224 µM) | 0.4 (≈ 0.898 µM) | 1.6 (≈ 3.59 µM) | 0.2 (≈ 0.449 µM) | 1.6 (≈ 3.59 µM) | 0.8 (≈ 1.8 µM) | 
11 | CCNCC1CCN(c2c(F)cc3c(=O)c(C(=O)O)cn(NC)c3c2F)C1 (centres undefined) | 0.4 (≈ 1.05 µM) | 0.1 (≈ 0.263 µM) | 0.2 (≈ 0.526 µM) | 27 (≈ 71 µM) | 0.3 (≈ 0.789 µM) | 0.2 (≈ 0.526 µM) | 0.2 (≈ 0.526 µM) | 0.2 (≈ 0.526 µM) | 0.2 (≈ 0.526 µM) | 1.6 (≈ 4.21 µM) | 0.4 (≈ 1.05 µM) | 0.8 (≈ 2.1 µM) | 0.2 (≈ 0.526 µM) | 
